This note sets out measurements from ChEMBL document CHEMBL1154212, “Candenatenins A-F, phenolic compounds from the heartwood of Dalbergia candenatensis” (J Nat Prod, 2009).

Common to all, as to assay type: functional, cell-based
One assay has as its system HT-29. Put plainly: Cytotoxicity against human HT-29 cells by SRB staining-based fluorescence cytometry. The essentials:
(§1)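 Cytotoxicity assay run with camptothecin as the reference anticancer standard.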
A general note: In SRB staining, fixed cells bind dye roughly in proportion to their protein.

The test system of another assay is KB. The assay is described as follows: Cytotoxicity against human KB cells by SRB staining-based fluorescence cytometry. The essentials: as §1
A further assay has as its system MCF7. The assay is described as follows: Cytotoxicity against human MCF7 cells by SRB staining-based fluorescence cytometry. The essentials:
as §1

The test system of the next assay is HeLa. The assay is described as follows: Cytotoxicity against human HeLa cells by SRB staining-based fluorescence cytometry. Summed up:
as §1

Where [1] appears, read: Homo sapiens, HT-29, read-out: IC50.
Where [2] appears, read: Homo sapiens, KB, read-out: IC50.
Setting [3] is: Homo sapiens, MCF7, read-out: IC50.
Setting [4] is: Homo sapiens, HeLa, read-out: IC50.

As for `COc1ccccc1/C=C/C[C@@]1(O)C=CC(=O)CC1`, the IC50 in the assay on HT-29 (setting [1]) stood at 17.8 µM; in the assay with KB (setting [2]) it was 70.9 µM; in the assay on MCF7 (setting [3]), 48.8 µM; in the assay on HeLa (setting [4]), 54.2 µM.

As for `CO[C@H]1CC(=O)CC[C@@]1(O)C/C=C/c1ccccc1`, the IC50 came to 48.1 µM with HT-29 (setting [1]), 85 µM in the assay on KB (setting [2]), 44.1 µM in the assay on MCF7 (setting [3]) and 53.1 µM in the assay with HeLa (setting [4]).

`COc1c(O)ccc([C@@H]2C=Cc3cc(O)ccc3O2)c1OC`: the IC50 result with HT-29 (ht-29), with KB (kb), in the assay with MCF7 (mcf7) and with HeLa (hela) was “Not Active” in each case.

Regarding `COc1ccc([C@@H]2COc3c(ccc(O)c3C/C=C(\C)CCC=C(C)C)C2)cc1`, the IC50 result with HT-29 (ht-29), with KB (kb), with MCF7 (mcf7) and with HeLa (hela) was “Not Active” throughout.

Take `COc1cc(O)c2c(c1)O[C@H](c1ccccc1)[C@@H](O)C2=O`: the IC50 was found to be 46.5 µM in the assay on HT-29 (setting [1]), 73.8 µM in the assay with KB (setting [2]), 49.3 µM in the assay with MCF7 (setting [3]) and 79 µM with HeLa (setting [4]).

On to `COc1ccc2c(c1O)OC[C@@H]1c3cc4c(cc3O[C@H]21)OCO4`, for which the half-inhibitory concentration (IC50) entry in the assay on HT-29 (ht-29), in the assay with KB (kb), in the assay with MCF7 (mcf7) and with HeLa (hela) was “Not Active” throughout.

In the case of `O=C1C=C[C@](O)(C/C=C/c2ccccc2)CC1` [(1'R)-CANDENATENIN B], the 50% inhibitory concentration (IC50) in the assay on HT-29 (setting [1]) was found to be 19.7 µM; in the assay on KB (setting [2]) it was 83.7 µM; in the assay on MCF7 (setting [3]), 54.4 µM; in the assay with HeLa (setting [4]), 55.7 µM.

On to `CC[C@@]1(O)C(=O)OCc2c1cc1n(c2=O)Cc2cc3ccccc3nc2-1` [CAMPTOTHECIN], for which the IC50 in the assay on HT-29 (setting [1]), with KB (setting [2]), in the assay on MCF7 (setting [3]) and in the assay with HeLa (setting [4]) was 1.22 µM in each case.

`COc1ccc(/C=C/Cc2ccc(O)c(OC)c2OC)cc1O` [CANDENATENIN A]: the IC50 is 41.1 µM in the assay with HT-29 (setting [1]), 42.7 µM in the assay on KB (setting [2]), 74.3 µM in the assay on MCF7 (setting [3]) and 79 µM in the assay on HeLa (setting [4]).

For the compound `COc1ccc2c(c1C/C=C(\C)CCC=C(C)C)OC[C@@H]1c3cc4c(cc3O[C@H]21)OCO4` [NUTIDUCOL], the IC50 result in the assay with HT-29 (ht-29), in the assay with KB (kb), in the assay on MCF7 (mcf7) and in the assay on HeLa (hela) was “Not Active” in each case.

Regarding `CC(C)=CCC/C(C)=C/Cc1c(O)cc(O)c2c1O[C@H](c1ccc(O)cc1)CC2=O` [SOPHORAFLAVANONE A], the IC50 entry in the assay with HT-29 (ht-29), with KB (kb), in the assay on MCF7 (mcf7) and in the assay with HeLa (hela) was “Not Active” in each case.

Usually IC50 stands for the concentration that gives 50% inhibition.
